Kb, ID50 and ED50 data for 44 molecules are collected here from ChEMBL document CHEMBL1126608.

Assay [1] has as its target T1, Muscarinic acetylcholine receptor M2 (Homo sapiens) (UniProt P08172).
T1 sequence (whole entry): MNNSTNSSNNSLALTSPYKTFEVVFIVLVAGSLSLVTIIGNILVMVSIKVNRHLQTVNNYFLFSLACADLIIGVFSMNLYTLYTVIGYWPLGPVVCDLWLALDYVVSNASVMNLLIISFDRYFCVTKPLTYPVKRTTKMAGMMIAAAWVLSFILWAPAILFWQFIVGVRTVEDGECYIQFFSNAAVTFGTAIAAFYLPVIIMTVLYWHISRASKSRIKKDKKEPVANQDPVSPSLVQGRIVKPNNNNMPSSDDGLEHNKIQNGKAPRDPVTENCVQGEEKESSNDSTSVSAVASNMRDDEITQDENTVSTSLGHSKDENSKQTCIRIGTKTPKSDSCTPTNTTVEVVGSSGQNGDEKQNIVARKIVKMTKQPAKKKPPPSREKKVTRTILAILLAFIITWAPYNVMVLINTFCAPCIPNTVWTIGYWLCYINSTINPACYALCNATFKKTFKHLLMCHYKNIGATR
Briefly: Antagonist activity against muscarinic M2 receptor from guinea pig atria. The class given is functional. Conditions: Cavia porcellus; target entry is the homologue from another species. An outline of the steps: (§1)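 Isolated guinea pig right atria in Krebs-Henseleit buffer; cumulative carbachol concentration-rate response curves before and after at least three increasing antagonist concentrations (5-min preincubation). Responses as % of maximal carbachol-induced rate inhibition without antagonist.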

The target in assay [2] is T2, Muscarinic acetylcholine receptor (Homo sapiens) (UniProt P20309+P08173+P11229+P08172+P08912). Conditions: Cavia porcellus.
Assay [3] has as its target Muscarinic acetylcholine receptor M3 (Cavia porcellus) (UniProt Q8VH26). Briefly: Antagonist activity against muscarinic M3 receptor from guinea pig ileum. The class given is functional, tissue-based. The essentials:
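Longitudinal guinea pig ileum strips suspended in oxygenated Krebs buffer; carbachol concentration-response curves with or without at least three increasing antagonist concentrations (5-min preincubation). Contraction as % of maximal carbachol response without antagonist.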

The target in assay [4] is T2, Muscarinic acetylcholine receptor (Homo sapiens). Briefly: In vivo antimuscarinic activity to decrease carbachol-stimulated salivation in guinea pig. The class given is functional, organism-based. Conditions: Cavia porcellus; target entry is the homologue from another species. The essentials:
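Guinea pigs dosed sc with various antagonist doses; 30 min later carbachol 0.1 mg/kg ip; ability to respond to agonist scored 5-10 min afterwards.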

Assay [5] has as its target T1, Muscarinic acetylcholine receptor M2 (Homo sapiens). Briefly: Antagonist activity against muscarinic M2 receptor from guinea pig atria; Non competitive. The conditions noted are these: Cavia porcellus; filed as antagonist; target entry is the homologue from another species. The class given is functional. An outline of the steps: as §1

Usually Kb stands for the affinity of an antagonist, worked out from how it opposes an agonist. Read a low Kb as higher antagonist affinity. For orientation: ED50 means the dose that gives a 50% effect, or the effect in half of the subjects.
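For ID50 in this document: in vivo guinea pig assay: antimuscarinic effect measured as reduced salivation after carbachol stimulation.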

Muscarinic acetylcholine receptor M3 (Cavia porcellus), sequence (Q8VH26 1-587): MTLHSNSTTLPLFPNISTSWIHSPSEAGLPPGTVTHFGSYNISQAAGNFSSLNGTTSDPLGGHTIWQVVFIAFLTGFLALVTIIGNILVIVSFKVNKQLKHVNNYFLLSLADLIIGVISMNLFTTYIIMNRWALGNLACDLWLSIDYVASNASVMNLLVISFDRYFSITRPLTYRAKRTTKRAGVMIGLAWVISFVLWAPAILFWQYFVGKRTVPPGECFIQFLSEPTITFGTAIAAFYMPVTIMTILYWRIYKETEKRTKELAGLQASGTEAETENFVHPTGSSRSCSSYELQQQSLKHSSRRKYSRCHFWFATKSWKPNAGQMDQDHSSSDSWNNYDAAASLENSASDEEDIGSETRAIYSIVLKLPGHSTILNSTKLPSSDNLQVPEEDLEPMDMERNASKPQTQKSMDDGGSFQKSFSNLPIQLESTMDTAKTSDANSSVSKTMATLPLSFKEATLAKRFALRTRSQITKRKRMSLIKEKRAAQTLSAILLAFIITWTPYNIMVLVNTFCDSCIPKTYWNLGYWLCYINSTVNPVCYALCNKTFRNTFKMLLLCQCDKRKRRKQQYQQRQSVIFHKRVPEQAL

`O=C(CN1CCN(C/C=C\c2ccccc2)CC1)C(O)(c1ccccc1)C1CCC1` (stereo not given): the antagonist equilibrium constant (Kb) in assay [1] came out at 2.3 nM; in assay [3] it was 9.92 nM. For the same molecule, in assay [2], the ID50 was 1.2 mg/kg.

With `O=C(CN1CCN(Cc2cccc(Cl)c2)CC1)C(O)(c1ccccc1)C1CCC1` (stereo not given), the antagonist dissociation constant (Kb) in assay [1] amounted to 380 nM; in assay [3], 27 nM. Also, the ID50 in assay [2] was found to be 8.3 mg/kg.

`O=C(CN1CCN(CC(=O)C(O)(c2ccccc2)C2CCC2)CC1)C(O)(c1ccccc1)C1CCC1` (stereo not given): the antagonist dissociation constant (Kb) in assay [1] was above 1000 nM; in assay [3], 207 nM.

For `CN1CCN(CC(=O)C(O)(c2ccccc2)C2CCCCC2)CC1` (stereo not given), the Kb in assay [1] came out at 210 nM; in assay [3], 15 nM. Further, in assay [4], the 50% effect level (ED50) was put at a dose of 1.84 mg/kg.

In the case of `O=C(CN1CCN(Cc2ccc3c(c2)OCO3)CC1)C(O)(c1ccccc1)C1CCC1` (stereo not given), the antagonist dissociation constant (Kb) in assay [1] was 45 nM; in assay [3], 8 nM. In assay [4], the 50% effective dose (ED50) turned out to be 4 mg/kg.

`C=CCN1CCN(CC(=O)C(O)(c2ccccc2)C2CCCCC2)CC1` (stereo not given): the Kb in assay [1] came out at 425 nM; in assay [3] it was 25.6 nM. The molecule also came in with an ID50 in assay [2] of 21 mg/kg.

As to `COc1cccc(CN2CCN(CC(=O)C(O)(c3ccccc3)C3CCC3)CC2)c1` (stereo not given), the antagonist equilibrium constant (Kb) worked out at 136 nM in assay [1] and 17 nM in assay [3].

On to `N#CCN1CCN(CC(=O)C(O)(c2ccccc2)C2CCC2)CC1` (stereo not given), for which the antagonist equilibrium constant (Kb) is above 30000 nM in assay [1] and 2710 nM in assay [3]. Further, in assay [2], the ID50 was found to be 35.7 mg/kg.

Regarding `O=C(CN1CCN(Cc2ccc(Cl)cc2)CC1)C(O)(c1ccccc1)C1CCC1` (stereo not given), the Kb is 515 nM in assay [1] and 16 nM in assay [3]. In assay [2], this molecule gave an ID50 of 9.8 mg/kg.

Consider `CN(C)CCNCC(=O)C(O)(c1ccccc1)C1CCCCC1` (stereo not given), for which the antagonist dissociation constant (Kb) in assay [1] was 216 nM; in assay [3] it was 5.5 nM. The molecule also came in with a 50% effective dose (ED50) in assay [4] of 0.13 mg/kg.

Turning to `O=C(CN1CCN(Cc2ccccc2)CC1)C(O)(c1ccccc1)C1CC1` (stereo not given), the antagonist dissociation constant (Kb) in assay [1] came out at 225 nM; in assay [3], 24 nM. In addition, in assay [2], the ID50 was found to be 9.9 mg/kg.

As for `C=C(C)CN1CCN(CC(=O)C(O)(c2ccccc2)C2CCC2)CC1` (stereo not given), the antagonist equilibrium constant (Kb) in assay [1] was 551 nM; in assay [3] it was 100 nM. The molecule further gave an ED50 in assay [4] of 17 mg/kg.

With `O=C(CN1CCC(N2CCCC2)CC1)C(O)(c1ccccc1)C1CCC1` (stereo not given), the Kb in assay [1] is 2440 nM; in assay [3], above 10000 nM.

Regarding `O=C(CN1CCN(Cc2ccco2)CC1)C(O)(c1ccccc1)C1CCC1` (stereo not given), the antagonist dissociation constant (Kb) is above 30000 nM in assay [1] and 750 nM in assay [3].

Turning to `O=C(CN1CCN(CCc2ccccc2)CC1)C(O)(c1ccccc1)C1CCC1` (stereo not given), the Kb in assay [1] was above 1000 nM; in assay [3] it was 302 nM.

Take `O=C(CN1CCN(CCO)CC1)C(O)(c1ccccc1)C1CCC1` (stereo not given): the Kb in assay [1] was 2350 nM; in assay [3] it was 185 nM. The ID50 in assay [2] stood at 4.93 mg/kg.

As for `CC(C)CC(O)(C(=O)CN1CCN(Cc2ccccc2)CC1)c1ccccc1` (stereo not given), the antagonist equilibrium constant (Kb) in assay [1] was above 3000 nM; in assay [3] it was 171 nM. Moreover, the ID50 in assay [2] turned out to be 43.4 mg/kg.

On to `O=C(CN1CCC(N2CCCC2)CC1)C(O)(c1ccccc1)C1CCCCC1` (stereo not given), for which the Kb in assay [1] is 4510 nM; in assay [3], 349 nM.

On to `O=C(CN1CCN(Cc2ccccc2)CC1)C(O)(c1ccccc1)C1CCCCC1` (stereo not given), for which the antagonist dissociation constant (Kb) in assay [1] worked out at 282 nM; in assay [3] it was 12 nM. In assay [2], this molecule had an ID50 of 4.38 mg/kg.

Turning to `O=C(CN1CCN(Cc2ccccc2)CC1)C(O)(c1ccccc1)C1CCCC1` (stereo not given), the Kb in assay [1] came out at 78 nM; in assay [3], 2.6 nM. The ID50 in assay [2] is 0.24 mg/kg.

For `O=C(CN1CCNCC1)C(O)(c1ccccc1)C1CCC1` (stereo not given), the results for the antagonist dissociation constant (Kb) in assay [1] and in assay [3] were 940 nM and 87 nM, respectively. Moreover, the ID50 in assay [2] worked out at 1.65 mg/kg.

For `COc1ccc(CN2CCN(CC(=O)C(O)(c3ccccc3)C3CCC3)CC2)cc1` (stereo not given), the antagonist equilibrium constant (Kb) came out at 263 nM in assay [1] and 27.9 nM in assay [3]. This molecule displayed an ID50 in assay [2] of 10.8 mg/kg.

In assay [2], `C=CCCN1CCN(CC(=O)C(O)(c2ccccc2)C2CCC2)CC1` (stereo not given) displayed an ID50 of 27.2 mg/kg. For the same molecule, the figures for the Kb in assay [3] and in assay [5] were 35.6 nM and “Non-competitive antagonist”, respectively.

For `O=C(CN1CCN(c2ccc([N+](=O)[O-])cc2)CC1)C(O)(c1ccccc1)C1CCC1` (stereo not given), the antagonist equilibrium constant (Kb) in assay [1] and in assay [3] was above 10000 nM in each case.

`CCOc1ccccc1N1CCN(CC(=O)C(O)(c2ccccc2)C2CCC2)CC1` (stereo not given): the Kb in assay [1] and in assay [3] was above 10000 nM each time.

For the molecule `CC(C)=CCN1CCN(CC(=O)C(O)(c2ccccc2)C2CCC2)CC1` (stereo not given), the Kb in assay [1] was found to be 305 nM; in assay [3] it was 22 nM. Moreover, in assay [2], the ID50 was found to be 4.9 mg/kg.

Take `O=C(CN1CCN(Cc2ccccc2)CC1)C(O)(c1ccccc1)c1ccccc1`: the Kb was 1460 nM in assay [1] and 6 nM in assay [3]. In assay [2], this molecule displayed an ID50 above 100 mg/kg.

For the molecule `O=C(CN1CCN(C2CCC2)CC1)C(O)(c1ccccc1)C1CCC1` (stereo not given), the Kb was 1800 nM in assay [1] and 230 nM in assay [3]. The ID50 in assay [2] was determined as 18.3 mg/kg.

In the case of `O=C(CN1CCN(C(c2ccccc2)c2ccccc2)CC1)C(O)(c1ccccc1)C1CCC1` (stereo not given), the antagonist equilibrium constant (Kb) in assay [1] was above 100000 nM; in assay [3] it was above 10000 nM.

For the molecule `O=C(CN1CCN(c2ccccc2)CC1)C(O)(c1ccccc1)C1CCC1` (stereo not given), the antagonist dissociation constant (Kb) is above 30000 nM in assay [1] and 624 nM in assay [3].

Consider `CCOC(=O)N1CCN(CC(=O)C(O)(c2ccccc2)C2CCCCC2)CC1` (stereo not given), for which the Kb in assay [1] is above 30000 nM; in assay [3] it was above 10000 nM.

With `O=C(CN1CCC(O)CC1)C(O)(c1ccccc1)C1CCC1` (stereo not given), the values for the antagonist dissociation constant (Kb) in assay [1] and in assay [3] were 2340 nM and 472 nM, respectively.

As to `Cc1ccc(CN2CCN(CC(=O)C(O)(c3ccccc3)C3CCC3)CC2)cc1` (stereo not given), the Kb amounted to 82 nM in assay [1] and 11 nM in assay [3]. In assay [2], this molecule came in with an ID50 of 8.4 mg/kg.

On to `O=C(CN1CCN(CCO)CC1)C(O)(c1ccccc1)C1CCCCC1` (stereo not given), for which the values for the Kb in assay [1] and in assay [3] were 530 nM and 53 nM, respectively. This molecule returned an ED50 in assay [4] above 10 mg/kg.

Take `O=C(CN1CCN(Cc2ccc([N+](=O)[O-])cc2)CC1)C(O)(c1ccccc1)C1CCC1` (stereo not given): the Kb in assay [1] was found to be 2700 nM; in assay [3], 105 nM. This molecule also came in with an ID50 in assay [2] of 21 mg/kg.

Consider `O=C(CN1CCN(Cc2ccccc2Cl)CC1)C(O)(c1ccccc1)C1CCC1` (stereo not given), for which the Kb in assay [1] was above 10000 nM; in assay [3], 56 nM.

Take `CN1CCN(CC(=O)C(O)(c2ccccc2)C2CCC2)CC1` (stereo not given): the antagonist equilibrium constant (Kb) in assay [1] is 79 nM; in assay [3] it was 13 nM. Moreover, the ID50 in assay [2] worked out at 0.72 mg/kg.

Consider `Cc1ccccc1CN1CCN(CC(=O)C(O)(c2ccccc2)C2CCC2)CC1` (stereo not given), for which the results for the antagonist dissociation constant (Kb) in assay [1] and in assay [3] were above 1000 nM and 199 nM, respectively.

On to `CCCN1CCN(CC(=O)C(O)(c2ccccc2)C2CCC2)CC1` (stereo not given), for which the antagonist equilibrium constant (Kb) in assay [1] stood at 1190 nM; in assay [3], 673 nM. The ID50 in assay [2] was found to be 31.1 mg/kg.

For the molecule `COc1ccccc1N1CCN(CC(=O)C(O)(c2ccccc2)C2CCC2)CC1` (stereo not given), the antagonist equilibrium constant (Kb) in assay [1] and in assay [3] was above 10000 nM in each case.

For `O=C(CN1CCN(Cc2cccs2)CC1)C(O)(c1ccccc1)C1CCC1` (stereo not given), the Kb amounted to 491 nM in assay [1] and 43.8 nM in assay [3]. For the same molecule, the ID50 in assay [2] worked out at 25 mg/kg.

Regarding `O=C(CN1CCN(CC(=O)C(O)(c2ccccc2)C2CCC2)CC1)N1CCCC1` (stereo not given), the values for the Kb in assay [1] and in assay [3] were above 3000 nM and 210 nM, respectively.

Turning to `C=CCN1CCN(CC(=O)C(O)(c2ccccc2)C2CCC2)CC1` (stereo not given), the Kb turned out to be 299 nM in assay [1] and 60 nM in assay [3]. In assay [2], the ID50 was found to be 20.4 mg/kg.

`C#CCN1CCN(CC(=O)C(O)(c2ccccc2)C2CCCCC2)CC1` (stereo not given): the antagonist dissociation constant (Kb) in assay [1] was 5670 nM; in assay [3] it was 260 nM.
